Screens from PubChem BioAssay.
Most compounds without a hit are left out; they make up all but 2.1% or so of the library.
CHRM1 antagonist – human M1 muscarinic receptor antagonists, primary screen, CHO-K1 cells, Fluo-8 calcium fluorescence, 1536-well; CHO-K1 hM1, ACh EC80 antagonist; inhibition, % at 3 µM; 360,000 compounds, 1.3% hits; Muscarinic acetylcholine receptor M1 (Homo sapiens), P11229; AID 588852, 2011;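 active = percent inhibition above its own plate's cutoff, namely the mean of that plate's compound wells plus 3 SD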;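 also: peak over basal fluorescence ratio during 140 s after agonist addition; 0% = ACh EC80 plus DMSO and 100% = DMSO alone without agonist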
Target sequence (P11229 whole entry, looked up): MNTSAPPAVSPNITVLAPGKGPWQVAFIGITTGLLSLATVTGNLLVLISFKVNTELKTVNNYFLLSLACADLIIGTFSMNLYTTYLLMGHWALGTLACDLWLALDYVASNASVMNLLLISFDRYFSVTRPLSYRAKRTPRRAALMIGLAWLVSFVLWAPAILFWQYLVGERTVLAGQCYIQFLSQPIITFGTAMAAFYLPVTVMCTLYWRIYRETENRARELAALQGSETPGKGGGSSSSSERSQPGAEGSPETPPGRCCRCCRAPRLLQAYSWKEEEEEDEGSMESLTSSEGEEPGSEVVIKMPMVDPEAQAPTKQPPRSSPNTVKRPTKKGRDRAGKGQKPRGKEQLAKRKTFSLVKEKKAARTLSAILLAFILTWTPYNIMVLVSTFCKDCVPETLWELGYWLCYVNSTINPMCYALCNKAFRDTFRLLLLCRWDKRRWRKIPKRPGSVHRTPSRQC
M1 ag – human M1 muscarinic receptor agonists, primary screen, Fluo-8 calcium fluorescence, CHO-K1 cells, HTS. Muscarinic acetylcholine receptor M1 (Homo sapiens), P11229. CHO-K1 hM1, agonist mode; 0% DMSO, 100% acetylcholine EC100. activation, % at 3 µM. 360,000 compounds, 0.33% hits. AID 588814, 2011;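 active = activation above the run's mean compound activation plus 3 SD, cut at about 16% in these data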;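 also: peak over basal fluorescence ratio within a 140 s kinetic read after compound addition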
M1 PAM – human M1 muscarinic receptor positive allosteric modulators, primary screen, CHO-K1 cells, Fluo-8 calcium fluorescence, 1536-well. activation, % at 3 µM. Muscarinic acetylcholine receptor M1 (Homo sapiens), P11229. AID 588819, 2011. 360,000 compounds, 0.088% hits. CHO-K1 hM1, ACh EC20; 0% = ACh EC20, 100% = maximal ACh; in the data active = activation above about 19%, passing the limit was not always enough
M5 ag – human M5 muscarinic receptor agonists, primary screen, CHO-K1 cells, Fluo-8 calcium fluorescence. Muscarinic acetylcholine receptor M5 (Homo sapiens), P08912. CHO-K1 hM5 cells; 0% DMSO wells, 100% maximal acetylcholine response. activation, % at 3 µM. 360,000 compounds, 0.19% hits. AID 624037, 2012;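 active = activation above the run's mean over test compounds plus 3 SD, cut at about 23% in these data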;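 also: signal is peak over basal fluorescence ratio across the kinetic read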
CHRM5 antagonist – human M5 muscarinic receptor antagonists, primary screen, CHO cells, Fluo-8 calcium fluorescence | Muscarinic acetylcholine receptor M5 (Homo sapiens), P08912 | CHO-hM5 cells, ACh EC80 | AID 624040, 2012 | inhibition, % at 3 µM | 360,000 compounds, 0.59% hits;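 active = inhibition above a per-plate cutoff, the mean of that plate's test compounds plus 3 SD, cut at about 27% in these data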;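 also: 0% = acetylcholine EC80 with DMSO and 100% = DMSO without agonist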
CHRM5 PAM – human M5 muscarinic receptor positive allosteric modulators, primary screen, CHO-K1 cells, Fluo-8 calcium fluorescence | CHO-K1 hM5, ACh EC20 PAM; 0% = ACh EC20, 100% = ACh EC100 | Muscarinic acetylcholine receptor M5 (Homo sapiens), P08912 | activation, % at 3 µM | AID 624038, 2012 | 360,000 compounds, 0.3% hits;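 active = activation above the run cutoff, the mean activation of all test compounds plus 3 SD, cut at about 18% in these data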
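System: CHO-K1 hM5 cells. Reagent: acetylcholine, EC20 level. Compound dosing: single dose, 3 µM nominal final test concentration. Timing: Post-acetylcholine fluorescence recording 140 s. Detection: Fluo-8 calcium fluorescence. Read-out: % activation, ACh-normalized. Benchmarks: ACh EC20 and EC100 wells. Repeats: singlicate, one well per test compound.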
Numbers without * were called inactive; x = no result shown.

SMILES | CHRM1 antagonist | M1 ag | M1 PAM | M5 ag | CHRM5 antagonist | CHRM5 PAM
CS(=O)(=O)c1ccc(C(=O)Nc2cc(S(C)(=O)=O)ccc2Cl)cc1 | -2 | -9 | 5 | 2 | 4 | -5
CSCCC(NS(=O)(=O)c1ccc(Cl)cc1)C(=O)O (configuration not stated) | -14 | -3 | 10 | -3 | 0 | 5
CCN(c1ccccc1)S(=O)(=O)c1cc(C(=O)Nc2ccc(F)c(F)c2)ccc1F | 33* | 0 | -21 | 3 | 23 | -18
O=C(NCCc1ccccc1)C(=O)c1cn(CC(=O)N2CCCC2)c2ccccc12 | -8 | -4 | 7 | -3 | 27* | -10
CN(CC(=O)Nc1ccc(Cl)cc1)C(=O)CNC(=O)c1ccc2c(c1)OCO2 | -19 | -2 | 5 | 0 | -4 | 3
O=C(CN1C2CCCC1CC(NC(=O)C1CCCCC1)C2)Nc1ccccc1 (configuration not stated) | -7 | -10 | 3 | -5 | -12 | 7
CC(C)(C)Cc1c(-c2ccc(Cl)cc2)nc2ccc(Cl)cn12 | 28* | -9 | -23 | -1 | 10 | -6
Cc1ccc(C2N(c3ccccc3)C(=O)N3CCCN23)cc1 (configuration not stated) | 1 | -12 | -2 | -10 | -2 | 4
O=c1c(O)c(-c2cccs2)oc2ccc(Cl)cc12 | 62* | 144* | -35 | 66* | 31* | -22
CCOC(=O)c1ccc(NC(=S)N2CCSC2c2ccc(OC)cc2)cc1 (configuration not stated) | 15 | 11 | -1 | 11 | 5 | -4
COc1cc2c(cc1OC)C(CCc1ccccc1)=NCC2 | -13 | -5 | 8 | -3 | 0 | 6
Cc1c2cc(O)c(=O)cc-2oc2cc(O)c(O)cc12 | -11 | -1 | 6 | -1 | -4 | 8
COc1ccccc1C(=O)C1CCCN(Cc2cccc3nccnc23)C1 (configuration not stated) | 45* | -4 | -19 | -7 | 21 | -15
O=C(Nc1ccc([N+](=O)[O-])cc1)Nc1nc(-c2ccc(Cl)s2)cs1 | 8 | 6 | -10 | 7 | 31* | -15
CCN(CC)CCOC(=O)/C=C/c1ccccc1 | 5 | -6 | -5 | -6 | 10 | -5
Cc1ccc2c(c1)[C@H]1[C@H](CO2)[C@H](c2ccccc2)[C@]2(C)C(=O)Nc3ccccc3C(=O)N12 | 86* | -9 | -38 | -7 | 21 | -34
Cc1c(Br)c([N+](=O)[O-])nn1C(C)C(=O)N1CCc2ccccc2C1 (configuration not stated) | 73* | -6 | -23 | -8 | 21 | -13
CN(C)C(C)(C)C#CC(O)(c1ccccc1)c1ccccc1 | 100* | -6 | -24 | -13 | 83* | -33
CC1CCN(CCCCOc2ccccc2-c2ccccc2)CC1 | 20 | -8 | -22 | -4 | -4 | -11
Cc1ccc(OCCCC(=O)Nc2ccc(N3CCOCC3)cc2)c(C)c1 | -1 | -1 | -1 | 2 | 8 | -7
CCN(CC)C(=O)c1ccc2nc([C@H]3C[C@H](O)[C@@H](CO)O3)[nH]c2c1 | -18 | -2 | 11 | 2 | 3 | 1
Cc1ccc(C)c(NC(=O)CN(C)C(=O)C2CCCC2)c1 | 6 | -4 | -4 | 2 | 9 | -5
Cc1cc(C)c(C(=O)Nn2c(C)nc3ccccc3c2=O)cc1C | -5 | -4 | -1 | 2 | 6 | -12
Cn1c(=O)n(Cc2ccccc2Cl)c2ccccc21 | -12 | -8 | 14 | -3 | 43* | -3
Cn1nc(C(C)(C)C)cc1C(=O)NCc1ccc2c(c1)OCO2 | 19 | 5 | -1 | 5 | 29* | -11
SMILES | CHRM1 antagonist | M1 ag | M1 PAM | M5 ag | CHRM5 antagonist | CHRM5 PAM
Nc1nc(N)nc(-c2ccc(Cl)c(Cl)c2)n1 | -1 | -1 | -2 | 2 | 7 | 1
CC(C)(C)c1ccc(OCC(O)CS(=O)(=O)c2ccccn2)cc1 (configuration not stated) | -6 | -3 | 4 | 3 | -8 | -2
CC(Oc1ccccc1C(N)=O)C(=O)Nc1ccc(S(=O)(=O)N2CCCC2)cc1 (configuration not stated) | 59* | -7 | -24 | 2 | 1 | 3
Cc1cc[n+](C(C)C(=O)c2ccc(-c3ccccc3)cc2)cc1 (configuration not stated) | 58* | -7 | -20 | -16 | 8 | 3
CCc1csc(CCNC(=O)C2CCC(=O)N(CCc3cccc(F)c3)C2)n1 (configuration not stated) | -16 | -2 | 7 | 4 | -1 | 1
Cc1ccc(C)c(OCc2cc(C(=O)N(C)Cc3nccs3)no2)c1 | 8 | -6 | -7 | -4 | 28* | -8
O=C(Nc1ccc(Cl)c(Cl)c1)c1ccc(Cl)c(Cl)c1 | 37* | -4 | -24 | 1 | 25 | -18
O=C(NCCN1CCOCC1)c1ccc(Cl)c(S(=O)(=O)N2CCCCC2)c1 | 49* | -2 | -8 | 0 | 1 | -3
NC(=O)CC(NC(=O)c1cccc(Br)c1)c1ccc(NC2CCN(Cc3ccccc3)CC2)c([N+](=O)[O-])c1 (configuration not stated) | 46* | -11 | -26 | -7 | 13 | -6
CC(=O)NCCc1nc2cc(NC(=O)c3cccs3)ccc2n1C | 2 | -3 | 4 | 3 | -9 | 16
Cc1ccc2cc(CN(CCN(C)C)C(=S)Nc3ccccc3)c(=O)[nH]c2c1C | -4 | -8 | 4 | 43* | 37* | -24
O=C(CN1CCN(c2ccccn2)CC1)N1c2ccccc2CCc2ccccc21 | -3 | -7 | 0 | -3 | -6 | 2
O=C(CCCCCn1c(=S)[nH]c2ccc(N3CCOCC3)cc2c1=O)NC1CCN(Cc2ccccc2)CC1 | 50* | -9 | -26 | -20 | 10 | -5
CSCCC(NC(=O)c1ccc(Cl)c([N+](=O)[O-])c1)C(=O)N1CCN(C/C=C/c2ccccc2)CC1 (configuration not stated) | 2 | 20* | -2 | -6 | 6 | -3
Cc1[nH]c2ccccc2c1C(=O)CSc1ccc(Cl)cc1 | -1 | -8 | 12 | -2 | 5 | -3
COc1ccc(-n2cc(-c3ccccc3)c3c(N4CCOCC4)ncnc32)cc1 | 40* | -4 | -11 | 2 | 14 | -14
